Experimental data taken from ChEMBL document CHEMBL4396917, “Synthesis and biological evaluation of novel benzylidene-succinimide derivatives as noncytotoxic antiangiogenic inhibitors with anticolorectal cancer activity in vivo” (Eur J Med Chem, 2019).
Activity calls are given as the source filed them. The calls are words filed in the database; no cut-off is given here.

Assays:
[1] = test system: HUVEC; assay: Induction of apoptosis in VEGF-stimulated HUVEC assessed as early apoptotic cells at 10 uM after 24 hrs by Annexin V-FITC/propidium iodide staining based flow cytometric analysis (reference value: 7%); format: cell-based; conditions: human
Summary of the method: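 HUVECs plated at 5×10^5 per well and treated 24 h with 1, 5, 10 or 20 μM. Detached and adherent cells were pooled, washed in ice-cold PBS and resuspended in fresh medium. 1×10^5 cells were stained with annexin-V-FITC in annexin-V buffer for 20 min in the dark, then PI (50 μg/mL) was added. Read-out by flow cytometry.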

[2] = test system: HUVEC; assay: Antimigratory activity in HUVEC assessed as reduction in VEGF-induced cell migration at 2.5 uM measured after 12 hrs by wound healing assay relative to control; format: functional; conditions: Homo sapiens
Summary of the method: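 Confluent HUVECs starved 12 h in M200 with 2% FBS, scratched with pipette tip; fresh M200 with 25 ng/mL VEGF plus vehicle, 2.5 μM sunitinib or compound (1, 2.5 μM); wound imaged at 0, 6, 12 and 24 h by inverted microscopy.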

[3] = test system: HT-29; assay: Antitumor activity against human HT-29 cells xenografted in mouse assessed as large areas of late apoptotic and necrotic cells in tumor at 20 to 60 mg/kg, po administered every other day for 3 weeks and measured at 20 days post treatment by H and E staining based assay; format: functional, organism-based
[4] = test system: HT-29; assay: Downregulation of HIF1-alpha expression in human HT-29 cells after 24 hrs by immunoblot analysis; format: functional, cell-based

Q: Which results are given for `COc1ccc(NC(=O)c2cccc(/C=C3\CC(=O)N(c4ccc(C)cc4)C3=O)c2)cc1`?
A: Activity [1]: 10.8%; inhibition at 2.5 µM [2]: 50%; Activity [3]: Active; inhibition [4]: Dose-dependent effect
